The source made the active and inactive calls.
What was measured:
[1] = species: Mus musculus; experiment: Potency index, ratio of valproic acid ED50 to compound ED50 for protection against pentylenetetrazole-induced seizures in Albino Swiss CD-1 mouse; format: functional
[2] = tested on: Mus musculus; experiment: Protection index, ratio of TD50 for neurotoxicity in ip dosed Albino Swiss CD-1 mouse to ED50 for ip dosed pentylenetetrazole induced seizure Albino Swiss CD-1 mouse model
Method in brief: (§1)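 Acute neurological toxicity after ip dosing (1% Tween 80 suspension) was assessed in the mouse chimney test. TD50 with 95% confidence limits was derived by probit analysis. Protective index is TD50 from the chimney test divided by ED50 from the MES, scPTZ or 6 Hz test.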

[3] = tested on: Mus musculus; experiment: Anticonvulsant activity in ip dosed Albino Swiss CD-1 mouse assessed as protection against maximal electroshock-induced seizures pretreated up to 2 hrs followed by 50 Hz current induction for […] measured at time to peak effect; format: functional; details: Swiss CD-1, ip
[4] = tested on: Mus musculus; experiment: Antiallodynic activity in oxaliplatin-induced Albino Swiss CD-1 mouse model of peripheral neuropathy assessed as elevation in pain sensitivity threshold at 50 mg/kg, ip administered 30 mins prior to oxaliplatin challenge relative to control; format: functional
Method in brief: (§2)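 Male CD-1 mice, 18–25 g, that had developed oxaliplatin-induced tactile allodynia were dosed ip 30 min before testing. Doses were 25, 50 or 100 mg/kg, or 50, 100 or 150 mg/kg for the reference. Vehicle was 1% aqueous Tween 80. Paw-withdrawal force was measured by von Frey filaments. Data are mean ± SEM, analysed by repeated-measures ANOVA with Dunnett's test against oxaliplatin plus vehicle mice.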

[5] = tested on: Mus musculus; experiment: Anticonvulsant activity in ip dosed Albino Swiss CD-1 mouse assessed as protection against 32 mA current-induced seizure treated up to 2 hrs prior to 6-Hz current induction measured at time to peak effect; format: functional; details: Swiss CD-1, ip
[6] = species: Rattus norvegicus; experiment: Displacement of [3H]CGP 39653 from NMDA receptor in rat cerebral cortex at 100 uM after 60 mins by liquid scintillation counting
Method in brief: (§3)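 Radioligand binding was run as a contract service. Percent inhibition of specific labelled-ligand binding was measured at 100 μM test compound, or 200 μM for hERG.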

[7] = tested on: Mus musculus; experiment: Antiallodynic activity in oxaliplatin-induced Albino Swiss CD-1 mouse model of peripheral neuropathy assessed as elevation in pain sensitivity threshold administered ip 30 mins prior to oxaliplatin challenge; format: functional, organism-based; method in brief: as §2
[8] = tested on: Mus musculus; experiment: Anticonvulsant activity in Albino Swiss CD-1 mouse assessed as protection against maximal electroshock-induced seizures by measuring time to peak effect at 100 mg/kg, ip pretreated up to 2 hrs followed by 50 Hz current induction for […]; format: functional
[9] = species: Rattus norvegicus; experiment: Displacement of omega[125I]conotoxin from N-type calcium channel in rat cerebral cortex at 100 uM by scintillation spectrophotometry
Method in brief: (§4)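 Run commercially by an outside contract lab, with the compound tested at 100 μM. The read-out was percent inhibition of binding of the radiolabelled ligand, reported as compound binding.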

[10] = Retention time of the compound by LC-MS method
[11] = Neurotoxicity in ip dosed Albino Swiss CD-1 mouse assessed as induction of motor impairment measured up to 60 secs by chimney test; format: toxicity, organism-based; details: in vivo; method in brief: as §1
[12] = tested on: Mus musculus; experiment: Protection index, ratio of TD50 for neurotoxicity in ip dosed Albino Swiss CD-1 mouse to ED50 for ip dosed maximal electroshock induced seizure Albino Swiss CD-1 mouse; method in brief: as §1
[13] = tested on: Mus musculus; experiment: Antinociceptive activity in Albino Swiss CD-1 mouse assessed as inhibition of capsaicin-induced nociception by measuring time spent licking injected paw at 50 mg/kg, ip administered 30 mins mins prior to capsaicin challenge measured for 5 mins relative to control; format: functional; details: Swiss CD-1, ip
Method in brief: (§5)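 Mice (male CD-1, 18–25 g) were pretreated ip 30 min before intraplantar capsaicin. Doses were 25, 50 or 100 mg/kg, or 100, 150 or 200 mg/kg for the reference. Vehicle was 1% Tween 80 at 10 mL/kg. Duration of nociceptive response was scored over 5 min after injection. Data are mean ± SEM of 8–10 mice, by one-way ANOVA with Dunnett's test against vehicle.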

[14] = tested on: Mus musculus; experiment: Antinociceptive activity in Albino Swiss CD-1 mouse assessed as inhibition of capsaicin-induced nociception by measuring time spent licking injected paw at 100 mg/kg, ip administered 30 mins mins prior to capsaicin challenge measured for 5 mins relative to control; format: functional; details: Swiss CD-1, ip; method in brief: as §5
[15] = tested on: Mus musculus; experiment: Antiallodynic activity in oxaliplatin-induced Albino Swiss CD-1 mouse model of peripheral neuropathy assessed as elevation in pain sensitivity threshold at 100 mg/kg, ip administered 30 mins prior to oxaliplatin challenge relative to control; format: functional; method in brief: as §2
[16] = species: Rattus norvegicus; experiment: Displacement of (-)-[3H](-)D 888 from L-type calcium channel verapamil binding site in rat cerebral cortex at 100 uM; method in brief: as §3
[17] = tested on: Mus musculus; experiment: Toxicity in Albino Swiss CD-1 mouse assessed as effect on spontaneous locomotar activity at 25 to 150 mg/kg, ip treated 30 mins prior to test; format: organism-based; details: in vivo, 0.5 h
Method in brief: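 Male CD-1 mice were dosed ip at 25, 50, 100 or 150 mg/kg 30 min before testing and then placed singly in activity cages. Light-beam crossings were counted over 30 min in 10 min intervals.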

[18] = species: Rattus norvegicus; experiment: Displacement of [3H]GABA from GABA transporter in rat cerebral cortex at 100 uM by liquid scintillation spectrometry; method in brief: as §3
[19] = tested on: Mus musculus; experiment: Anticonvulsant activity in Albino Swiss CD-1 mouse assessed as protection against 6 Hz current-induced seizure at 100 mg/kg, ip pretreated up to 2 hrs followed by 6 Hz current induction for 3 secs relative to control; format: functional
[20] = target: Cytochrome P450 3A4 (Homo sapiens, UniProt P08684); experiment: Inhibition of human CYP3A4 assessed as reduction in luciferin-PPXE conversion to D-luciferin at 12.5 to 25 uM by luminescence assay; format: ADME
Method in brief: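 P450-Glo luminescence assays used recombinant human CYP3A4 or CYP2D6 with conversion of luciferin-PPXE to D-luciferin. Ketoconazole (CYP3A4) and quinidine (CYP2D6) served as reference inhibitors.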

[21] = species: Rattus norvegicus; experiment: Displacement of [3H]-batrachotoxinin from sodium channel site 2 in rat cerebral cortex at 100 uM after 60 mins by liquid scintillation spectroscopic method; method in brief: as §4
[22] = tested on: Mus musculus; experiment: Antinociceptive activity in Albino Swiss CD-1 mouse assessed as inhibition of capsaicin-induced nociception by measuring time spent licking injected paw administered ip 30 mins mins prior to capsaicin challenge measured for 5 mins; format: functional, organism-based; method in brief: as §5
[23] = tested on: Mus musculus; experiment: Protection index, ratio of TD50 for neurotoxicity in ip dosed Albino Swiss CD-1 mouse to ED50 for ip dosed Albino Swiss CD-1 mouse model of 6 Hz-induced siezures; method in brief: as §1
[24] = tested on: Mus musculus; experiment: Anticonvulsant activity in Albino Swiss CD-1 mouse assessed as protection against maximal electroshock-induced seizures at 100 mg/kg, ip pretreated up to 2 hrs followed by 50 Hz current induction for […] relative to control; format: functional
[25] = tested on: Mus musculus; experiment: Anticonvulsant activity in ip dosed Albino Swiss CD-1 mouse assessed as inhibition of pentylenetetrazole-induced seizures administered up to 2 hrs prior to PTZ induction measured at time to peak effect; format: functional; details: Swiss CD-1, ip
[26] = target: Voltage-gated inwardly rectifying potassium channel KCNH2 (Homo sapiens, UniProt Q12809); experiment: Displacement of [3H]astemizole from human hERG expressed in HEK293 cell membrane at 200 uM after 90 mins by liquid scintillation counting; format: cell membranes; details: hek293, 1.5 h; method in brief: as §3
[27] = species: Rattus norvegicus; experiment: Displacement of [3H]diltiazem from L-type calcium channel diltiazem binding site in rat cerebral cortical membranes at 100 uM after 60 mins; format: cell membranes; method in brief: as §3

Sequence of Cytochrome P450 3A4 (P08684 whole entry): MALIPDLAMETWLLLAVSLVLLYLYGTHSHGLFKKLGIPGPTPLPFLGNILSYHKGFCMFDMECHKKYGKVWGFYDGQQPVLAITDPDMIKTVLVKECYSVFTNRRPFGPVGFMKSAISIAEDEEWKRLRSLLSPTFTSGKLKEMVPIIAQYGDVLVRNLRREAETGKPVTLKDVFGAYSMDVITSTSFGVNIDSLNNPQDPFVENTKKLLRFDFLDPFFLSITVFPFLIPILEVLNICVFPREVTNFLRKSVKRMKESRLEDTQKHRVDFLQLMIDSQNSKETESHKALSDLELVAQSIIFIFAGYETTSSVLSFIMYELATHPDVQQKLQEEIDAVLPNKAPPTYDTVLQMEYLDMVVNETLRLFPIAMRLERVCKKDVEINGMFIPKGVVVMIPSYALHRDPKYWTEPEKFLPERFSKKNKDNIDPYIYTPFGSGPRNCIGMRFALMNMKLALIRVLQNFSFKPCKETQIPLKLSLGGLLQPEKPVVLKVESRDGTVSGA
Sequence of Voltage-gated inwardly rectifying potassium channel KCNH2 (Q12809 whole entry): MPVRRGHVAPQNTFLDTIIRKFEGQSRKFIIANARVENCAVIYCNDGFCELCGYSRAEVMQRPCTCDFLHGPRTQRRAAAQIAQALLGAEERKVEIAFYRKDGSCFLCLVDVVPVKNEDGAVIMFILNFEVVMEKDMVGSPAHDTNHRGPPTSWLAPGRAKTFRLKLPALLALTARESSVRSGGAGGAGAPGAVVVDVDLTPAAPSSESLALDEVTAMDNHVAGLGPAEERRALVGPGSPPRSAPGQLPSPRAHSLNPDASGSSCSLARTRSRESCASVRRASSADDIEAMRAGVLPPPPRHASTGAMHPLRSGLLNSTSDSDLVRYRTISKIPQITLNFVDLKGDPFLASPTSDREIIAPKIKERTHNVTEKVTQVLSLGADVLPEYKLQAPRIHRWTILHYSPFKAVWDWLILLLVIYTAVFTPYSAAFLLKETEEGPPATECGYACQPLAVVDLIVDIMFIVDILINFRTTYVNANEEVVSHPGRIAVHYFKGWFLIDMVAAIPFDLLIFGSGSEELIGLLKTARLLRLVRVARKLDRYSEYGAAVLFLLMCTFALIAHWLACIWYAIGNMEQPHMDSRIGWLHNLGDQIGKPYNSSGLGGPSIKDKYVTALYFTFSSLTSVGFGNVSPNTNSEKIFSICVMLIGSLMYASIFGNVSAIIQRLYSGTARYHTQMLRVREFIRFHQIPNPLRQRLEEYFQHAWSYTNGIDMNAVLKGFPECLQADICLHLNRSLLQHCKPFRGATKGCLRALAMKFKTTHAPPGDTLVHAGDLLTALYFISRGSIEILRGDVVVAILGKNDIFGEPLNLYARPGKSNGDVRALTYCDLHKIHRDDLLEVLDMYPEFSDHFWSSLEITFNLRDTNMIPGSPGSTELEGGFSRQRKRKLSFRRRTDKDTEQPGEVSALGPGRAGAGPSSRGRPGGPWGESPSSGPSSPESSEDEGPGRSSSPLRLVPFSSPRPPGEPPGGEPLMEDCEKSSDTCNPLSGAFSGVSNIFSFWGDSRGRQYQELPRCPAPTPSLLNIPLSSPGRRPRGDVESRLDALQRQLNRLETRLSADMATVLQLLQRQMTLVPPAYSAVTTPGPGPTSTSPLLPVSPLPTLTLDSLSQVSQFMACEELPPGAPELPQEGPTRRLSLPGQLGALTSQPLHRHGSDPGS

In the case of `COCC(C(=O)N1CCN(c2ccc(C(F)(F)F)cc2)CC1)N1C(=O)CCC1=O` (configuration not stated), the “Ratio ED50” value [1] was 2, the “Ratio TD50/ED50” value [2] was 1.6 and the ED50 [3] was 79.5 to 83.3 mg/kg. For the same compound, the Activity [4] was 121%, the ED50 [5] was 22.4 to 26.9 mg/kg and the inhibition [6] was “inactive”. The Activity [7] was “Dose-dependent effect”, the Time [8] was 0.25 to 1 h and the inhibition [9] was “inactive”. The Retention time [10] was 6.11 min, the TD50 at 1 min [11] was 156 to 199 mg/kg and the “Ratio TD50/ED50” value [12] was 1.9 - 2.5. For the same compound, the inhibition in vivo at 50 mg/kg [13] was 32.7%, the inhibition in vivo at 100 mg/kg [14] was 59.3% and the Activity [15] was 149.2%. For the same compound, the inhibition [16] was “inactive”, the Activity [17] was “Non-Toxic” and the inhibition [18] was “inactive”. For the same compound, the Activity [19] was “<=75%”, the “inhibition (INH)” value [20] was “Not Active” and the inhibition [21] was “inactive”. The inhibition [22] was “Dose-dependent effect”, the “Ratio TD50/ED50” value [23] was 5.8 - 8.9 and the Activity [24] was 75 - 100%. The ED50 [25] was 123 mg/kg, the “inhibition (INH)” value [26] was “Not Active” and the inhibition [27] was “inactive”.

Reference: ChEMBL document CHEMBL4017532, “Multifunctional Hybrid Compounds Derived from 2-(2,5-Dioxopyrrolidin-1-yl)-3-methoxypropanamides with Anticonvulsant and Antinociceptive Properties” (J Med Chem, 2017)
